# Experiments:
# RORγt = target: T1, RORγt (Homo sapiens, UniProt P51449); assay: Cofactor peptide recruitment assay; assay type: biochemical
# T1 sequence (P51449 251-518): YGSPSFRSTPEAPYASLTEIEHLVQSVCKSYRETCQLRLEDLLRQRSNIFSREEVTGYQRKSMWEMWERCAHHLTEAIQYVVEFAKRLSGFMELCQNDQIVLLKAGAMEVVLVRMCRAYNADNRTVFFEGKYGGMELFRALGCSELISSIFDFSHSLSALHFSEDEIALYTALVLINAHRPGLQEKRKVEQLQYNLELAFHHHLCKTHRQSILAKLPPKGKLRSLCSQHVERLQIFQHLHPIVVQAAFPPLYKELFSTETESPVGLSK
# Procedure, shortened: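 Cell-free AlphaScreen measuring test compound interference with RORγt binding to SRC-1 coactivator peptide. […] Vehicle (DMSO) wells are set as 100% control and wells lacking protein as 0% control.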
# GPBAR1 = target: T2, GPBAR1 (Homo sapiens, UniProt Q8TDU6); assay: Luciferase reporter assay; assay type: cell-based
# T2 sequence (Q8TDU6 1-330): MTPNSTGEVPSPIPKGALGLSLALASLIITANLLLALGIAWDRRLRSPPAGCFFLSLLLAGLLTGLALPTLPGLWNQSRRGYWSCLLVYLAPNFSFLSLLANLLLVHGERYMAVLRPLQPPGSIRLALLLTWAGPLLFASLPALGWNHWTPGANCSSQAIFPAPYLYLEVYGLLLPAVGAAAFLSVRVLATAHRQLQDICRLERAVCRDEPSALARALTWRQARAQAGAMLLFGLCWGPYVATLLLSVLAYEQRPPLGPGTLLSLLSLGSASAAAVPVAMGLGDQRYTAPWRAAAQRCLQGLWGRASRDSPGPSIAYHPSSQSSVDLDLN
# Procedure, shortened: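 HEK-293T cells transfected with GPBAR1 carry a cAMP-responsive element (CRE) luciferase reporter. Single-point efficacy at 10 μM is scored against TLCA (10 μM) as 100%, as the mean of two experiments ± SD. EC50 comes from concentration-dependent CREB activation in the same transfected cells.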
# U937 cells = U937 cells activated with LPS plus TNFα, RT-PCR of proinflammatory genes; assay type: cell-based, human; settings: 1 μM, 24 h, compared to cells exposed only to LPS plus TNFα
# [1] = Aqueous solubility measurement; assay type: physicochemical; settings: PBS pH 7.4, pH 7.4, aqueous buffer, kinetic from dmso stock
# [2] = Metabolic stability in human liver microsomes; assay type: in vitro ADME; settings: pH 7.4
# TNBS-induced colitis = assay: Mouse model of TNBS-induced colitis; assay type: in vivo; settings: 10, 20 or 30 mg/kg/day by gavage
# Procedure, shortened: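 C57 male mice given TNBS to induce colitis, then vehicle or test compound at 10, 20 or 30 mg/kg/day by gavage, day 0 to day 4. Read-outs: body-weight change, CDAI, colon length, colon weight/length ratio, H&E of colon sections. Colon mRNA by RT-PCR normalised to Gapdh, Tbp and Actb. Mean ± SEM of 5–10 mice/group; p<0.05 vs TNBS or untreated.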
IC50 (RORγt),EC50 (GPBAR1),solubility at 24 h [1],Structure (SMILES),further results
1190 nM,220 nM,,C[C@H](CCCOc1ccc(C(=O)O)cc1)[C@H]1CC[C@H]2[C@@H]3CC=C4C[C@@H](O)CC[C@]4(C)[C@H]3CC[C@]12C [Compound 3],"Reduction in the expression of all measured genes (IL-1β, TNFα, IL-6, CD11c) (U937 cells): 30–50%"
,,10 µM,C[C@H](CCCOc1ccc(C#N)cc1)[C@H]1CC[C@H]2[C@@H]3CC=C4C[C@@H](O)CC[C@]4(C)[C@H]3CC[C@]12C [Compound 5],
107 nM,5900 nM,,C[C@H](CCCOc1cccc(CO)c1)[C@H]1CC[C@H]2[C@@H]3CC=C4C[C@@H](O)CC[C@]4(C)[C@H]3CC[C@]12C [Compound 7],"microsomal CLint at 1 µM [2]: 7 µL/min/mg; Damage to the colon (macroscopic analysis and H&E histology) (TNBS-induced colitis; day 0 to day 4): decreased the damage to the colon; Severity of colitis (percentage of body weight, CDAI) (TNBS-induced colitis; day 0 to day 4): relieved by 7 in a dose-dependent manner; Colon expression of IL-10 (TNBS-induced colitis; RT-PCR of colon): strong increase; Colon expression of Rorc, IL-17A, and F (TNBS-induced colitis; RT-PCR of colon): decreased the expression"
,,15 µM,C[C@H](CCCOc1ccc(C#N)cc1)[C@H]1CC[C@H]2[C@@H]3CC[C@@H]4C[C@H](O)CC[C@]4(C)[C@H]3CC[C@]12C [Compound 17],

# — paper PMC9933477 (ACS Omega, 2023)
